Converted amounts (≈) assume the structure as drawn.
Key:
Trichophyton rubrum [1] = experiment: Antifungal activity against Trichophyton rubrum ATCC 10218 by CLSI method; format: functional, organism-based
In short: (§1)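 Growth scraped from 1- to 6-week-old potato dextrose slants and filtered through Miracloth. Diluted in 5% Alamar blue-RPMI 1640 (MOPS pH 7.0) to 2.7 × 10⁴ CFU/ml. Eleven twofold dilutions in duplicate. Fluorescence at 544 nm excitation/590 nm emission read before and after 35°C, 5 days. IC50 fitted from percent growth. MIC taken as no detectable growth; MFC from clear or blue wells plated on PD agar.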

Trichophyton rubrum [2] = experiment: Antifungal activity against Trichophyton rubrum ATCC MYA-4438 by CLSI method; format: functional, organism-based; in short: as §1
[3] = system: Trichophyton mentagrophytes; experiment: Antifungal activity against Trichophyton mentagrophytes ATCC 9533 by CLSI method; format: functional, organism-based; in short: as §1
[4] = system: Trichophyton mentagrophytes; experiment: Antifungal activity against Trichophyton mentagrophytes ATCC MYA-4439 by CLSI method; format: functional, organism-based; in short: as §1
Cryptococcus neoformans [5] = experiment: Antifungal activity against Cryptococcus neoformans ATCC 66031 after 72 hrs by CLSI method; format: functional, organism-based; settings: ATCC 66031, 72 h
In short: (§2)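 SD broth replaced RPMI because growth in RPMI was poor; other CLSI conditions were kept. Inoculum was 1.5 × 10³ CFU/ml from colonies on SD agar, checked by plating. Twofold serial dilutions (11 concentrations) in 20% DMSO-saline were tested in duplicate. OD530 was read before and after incubation at 35°C for 72 h. Percent growth gave IC50; the MIC is the lowest concentration with no detectable growth.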

Cryptococcus neoformans [6] = experiment: Antifungal activity against Cryptococcus neoformans ATCC 90113 after 72 hrs by CLSI method; format: functional, organism-based; settings: ATCC 90113, 72 h; in short: as §2
Candida tropicalis = experiment: Antifungal activity against Candida tropicalis ATCC 750 after 48 hrs by CLSI method; format: functional, organism-based; settings: ATCC 750, 48 h
In short: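 Yeast suspensions made from 3-5 colonies off 24-72 h SD agar plates in saline. They were diluted by OD630 standard curve in RPMI 1640 (0.2% dextrose, 0.03% glutamine, 0.165 M MOPS, pH 7.0) to 1.5 × 10³ CFU/ml. Twofold dilutions (11 concentrations, 20% DMSO-saline) run in duplicate. OD530 read before and after 35°C, 48 h. Line values are top test concentrations; no-growth endpoints give MIC/MFC.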

Pichia kudriavzevii = experiment: Antifungal activity against Candida krusei ATCC 6258 after 48 hrs by CLSI method; format: functional, organism-based; settings: ATCC 6258, 48 h
In short: (§3)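 Candida inocula came from 24–72-h SD agar colonies suspended in saline. They were diluted by OD630 standard curve into RPMI 1640 (0.2% dextrose, 0.03% glutamine, 0.165 M MOPS, pH 7.0) to 1.5 × 10³ CFU/ml. Compounds were run as 11 twofold dilutions in 20% DMSO-saline, in duplicate, at 35°C for 48 h, with OD530 read before and after. Percent growth at the top concentration, IC50, MIC, and MFC (SD agar plating) were derived.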

Nakaseomyces glabratus = experiment: Antifungal activity against Candida glabrata ATCC 90030 after 48 hrs by CLSI methodCandida glabrata; format: functional, organism-based; settings: ATCC 90030, 48 h; in short: as §3
Candida albicans [7] = experiment: Antifungal activity against Fluconazole resistant Candida albicans clinical isolate 17 after 48 hrs by CLSI method; format: functional, organism-based
In short: (§4)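 CLSI broth microdilution. Colonies from 24–72 h SD agar suspended in saline and sized by OD630 standard curve. Inoculum 1.5 × 10³ CFU/ml (final) in RPMI 1640 (0.2% dextrose, 0.03% glutamine, 0.165 M MOPS, pH 7.0). Twofold dilutions (11 levels) from 20% DMSO-saline, in duplicate. 35°C for 48 h, OD530 read before and after. IC50 fitted from % growth. MIC: no detectable growth. MFC: subculture onto SD agar.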

Candida albicans [8] = experiment: Antifungal activity against Fluconazole resistant Candida albicans clinical isolate 1 after 48 hrs by CLSI method; format: functional, organism-based; in short: as §4
Candida albicans [9] = experiment: Antifungal activity against Candida albicans ATCC 200955 after 48 hrs by CLSI method; format: functional, organism-based; settings: ATCC 200955, 48 h; in short: as §4
Candida albicans [10] = experiment: Antifungal activity against Candida albicans ATCC 90028 after 48 hrs by CLSI method; format: functional, organism-based; settings: ATCC 90028, 48 h; in short: as §4
Candida albicans [11] = experiment: Antifungal activity against Candida albicans ATCC 32354 after 48 hrs by CLSI method; format: functional, organism-based; settings: ATCC 32354, 48 h; in short: as §4
SK-MEL = experiment: Cytotoxicity against human SK-MEL cells up to 32 uM by neutral red method; format: cell-based
In short: (§5)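 Neutral red uptake cytotoxicity, top concentration 32 μM.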

KB = experiment: Cytotoxicity against human KB cells up to 32 uM by neutral red method; format: cell-based; in short: as §5
BT-549 = experiment: Cytotoxicity against human BT549 cells up to 32 uM by neutral red method; format: cell-based; in short: as §5
SK-OV-3 = experiment: Cytotoxicity against human SKOV3 cells up to 32 uM by neutral red method; format: cell-based; in short: as §5
Vero = experiment: Cytotoxicity against African green monkey Vero cells up to 32 uM by neutral red method; format: cell-based; settings: chlorocebus sabaeus; in short: as §5
LLC-PK1 = experiment: Cytotoxicity against pig LLC-PK1 cells up to 32 uM by neutral red method; format: cell-based, Sus scrofa; in short: as §5
Candida albicans [12] = experiment: Antifungal activity against Candida albicans ATCC 14053 after 48 hrs by CLSI method; format: functional, organism-based; settings: ATCC 14053, 48 h; in short: as §4
Candida albicans [13] = experiment: Antifungal activity against Candida albicans ATCC 60193 after 48 hrs by CLSI method; format: functional, organism-based; settings: ATCC 60193, 48 h; in short: as §4
Aspergillus niger = experiment: Antifungal activity against Aspergillus niger ATCC 16404 after 48 h by CLSI method; settings: ATCC 16404, 48 h
Aspergillus fumigatus [14] = experiment: Antifungal activity against Aspergillus fumigatus ATCC 204305 after 48 h by CLSI method; settings: ATCC 204305, 48 h
Aspergillus fumigatus [15] = experiment: Antifungal activity against Aspergillus fumigatus ATCC 90906 after 48 h by CLSI method; settings: ATCC 90906, 48 h

Row | SMILES | IC50 (Trichophyton rubrum [1]) [nM] | MFC (Trichophyton rubrum [1]) [µM] | MIC (Trichophyton rubrum [1]) [µM] | IC50 (Trichophyton rubrum [2]) [nM] | MIC (Trichophyton rubrum [2]) [µM] | IC50 [3] [nM] | MFC [3] [µM] | MIC [3] [µM] | IC50 [4] [nM] | MFC [4] [µM] | MIC [4] [µM] | IC50 (Cryptococcus neoformans [5]) [nM] | IC50 (Candida tropicalis) [nM] | IC50 (Pichia kudriavzevii) [nM] | MIC (Pichia kudriavzevii) [µM] | IC50 (Candida albicans [7]) [nM] | MIC (Candida albicans [7]) [µM] | IC50 (Candida albicans [9]) [nM] | IC50 (Candida albicans [10]) [nM] | IC50 (Candida albicans [11]) [nM] | further results
1 | CCCCCCCCCCC#CCCCCC(=O)O | 6500 | 23.5 (≈ 6.26 µg/mL) | 17.6 (≈ 4.69 µg/mL) | 4100 | 29.3 (≈ 7.81 µg/mL) | 3700 | 11.7 (≈ 3.12 µg/mL) | 7.3 (≈ 1.94 µg/mL) | 3000 | 5.9 (≈ 1.57 µg/mL) | 5.9 (≈ 1.57 µg/mL) | 1200 | 49100 | 1900 | 4.4 (≈ 1.17 µg/mL) | 18800 | 70.4 (≈ 18.8 µg/mL) | 66700 | 95400 | 188000 | MIC (Cryptococcus neoformans [5]): 188 µM (≈ 50 µg/mL); IC50 (Cryptococcus neoformans [6]): > 188000 nM; IC50 (Nakaseomyces glabratus): > 188000 nM; IC50 (Candida albicans [8]): 82200 nM; Activity (SK-MEL): Non-toxic; Activity (KB): Non-toxic; Activity (BT-549): Non-toxic; Activity (SK-OV-3): Non-toxic; Activity (Vero): Non-toxic; Activity (LLC-PK1): Non-toxic; IC50 (Candida albicans [12]): > 188000 nM; IC50 (Candida albicans [13]): 150000 nM; IC50 (Aspergillus niger): > 188000 nM; IC50 (Aspergillus fumigatus [14]): 36600 nM; MIC (Aspergillus fumigatus [14]): 141 µM (≈ 37.5 µg/mL)
2 | CCCCCCCCCCCCC#CCCCCC(=O)O [6-NONADECYNOIC ACID] | 1000 | 5.3 (≈ 1.56 µg/mL) | 2 (≈ 0.589 µg/mL) | 600 | 3.3 (≈ 0.972 µg/mL) | 900 | 2.7 (≈ 0.795 µg/mL) | 2 (≈ 0.589 µg/mL) | 400 | 0.7 (≈ 0.206 µg/mL) | 0.7 (≈ 0.206 µg/mL) | 1100 | 5200 | 4100 | 10.6 (≈ 3.12 µg/mL) | 1500 | 8 (≈ 2.36 µg/mL) | 900 | 1300 | 1600 | MIC (Candida albicans [8]): 2.7 µM (≈ 0.795 µg/mL); MIC (Candida albicans [9]): 1.3 µM (≈ 0.383 µg/mL); MIC (Candida albicans [10]): 2.7 µM (≈ 0.795 µg/mL); MIC (Candida albicans [11]): 8 µM (≈ 2.36 µg/mL); Activity (SK-MEL): Non-toxic; Activity (KB): Non-toxic; Activity (BT-549): Non-toxic; Activity (SK-OV-3): Non-toxic; Activity (Vero): Non-toxic; Activity (LLC-PK1): Non-toxic; IC50 (Candida albicans [12]): 800 nM; MFC (Candida albicans [12]): 2.7 µM (≈ 0.795 µg/mL); MIC (Candida albicans [12]): 1.3 µM (≈ 0.383 µg/mL); IC50 (Candida albicans [13]): 1600 nM; MIC (Candida albicans [13]): 2.7 µM (≈ 0.795 µg/mL); IC50 (Aspergillus fumigatus [15]): 1400 nM; MIC (Aspergillus fumigatus [15]): 6.6 µM (≈ 1.94 µg/mL); IC50 (Aspergillus fumigatus [14]): 1100 nM; MIC (Aspergillus fumigatus [14]): 2.7 µM (≈ 0.795 µg/mL)
